# Test results published in ChEMBL document CHEMBL5705899 (Biochem J, 2014).
# Activity calls are given as the source filed them. No cut-off for these calls is given here.
# Legend:
# [1] = molecular target: SRSF protein kinase 1 (Homo sapiens) (UniProt Q96SB4); assay: Inhibition of human SRPK1 at 1 uM using MBP as substrate in presence of 33P-ATP by ProQinase assay
# [2] = molecular target: Protein kinase C iota type (Homo sapiens) (UniProt P41743); assay: Inhibition of human PKCiota at 1 uM using 3xChocktide-PKC as substrate in presence of 33P-ATP by ProQinase assay
# [3] = molecular target: SRSF protein kinase 2 (Homo sapiens) (UniProt P78362); assay: Inhibition of human SRPK2 at 1 uM using MBP as substrate in presence of 33P-ATP by ProQinase assay
# [4] = molecular target: Casein kinase I isoform gamma-2 (Homo sapiens) (UniProt P78368); assay: Inhibition of human CK1gamma2 at 1 uM using casein as substrate in presence of 33P-ATP by ProQinase assay
# Casein kinase I isoform gamma-2 (Homo sapiens), sequence (P78368 whole entry, looked up, canonical isoform): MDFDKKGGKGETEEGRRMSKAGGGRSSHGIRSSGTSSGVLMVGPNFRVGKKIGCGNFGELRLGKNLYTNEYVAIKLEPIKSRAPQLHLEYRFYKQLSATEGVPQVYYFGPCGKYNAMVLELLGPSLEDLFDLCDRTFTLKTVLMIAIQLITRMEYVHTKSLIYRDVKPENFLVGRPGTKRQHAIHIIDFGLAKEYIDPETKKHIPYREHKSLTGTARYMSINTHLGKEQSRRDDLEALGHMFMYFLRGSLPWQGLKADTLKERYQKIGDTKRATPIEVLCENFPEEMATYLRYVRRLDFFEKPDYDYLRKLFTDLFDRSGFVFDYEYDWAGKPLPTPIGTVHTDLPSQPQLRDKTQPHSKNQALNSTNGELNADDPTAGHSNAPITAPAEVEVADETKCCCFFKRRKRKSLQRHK
# [5] = molecular target: TGF-beta receptor type-2 (Homo sapiens) (UniProt P37173); assay: Inhibition of human TGFBR2 at 1 uM using RB-S6P as substrate in presence of 33P-ATP by ProQinase assay
# [6] = molecular target: Leukocyte tyrosine kinase receptor (Homo sapiens) (UniProt P29376); assay: Inhibition of human LTK at 1 uM using polyEY as substrate in presence of 33P-ATP by ProQinase assay
# [7] = molecular target: Dual specificity protein kinase CLK2 (Homo sapiens) (UniProt P49760); assay: Inhibition of human CLK2 at 1 uM using RBER-GSK3 as substrate in presence of 33P-ATP by ProQinase assay
# [8] = molecular target: Ephrin type-A receptor 2 (Homo sapiens) (UniProt P29317); assay: Inhibition of human EPHA2 at 1 uM using polyEy as substrate in presence of 33P-ATP by ProQinase assay
# [9] = molecular target: Receptor tyrosine-protein kinase erbB-4 (Homo sapiens) (UniProt Q15303); assay: Inhibition of human ERBB4 at 1 uM using polyEy as substrate in presence of 33P-ATP by ProQinase assay
# [10] = molecular target: Tyrosine-protein kinase Lck (Homo sapiens) (UniProt P06239); assay: Inhibition of human LCK at 1 uM using polyEY as substrate in presence of 33P-ATP by ProQinase assay
# [11] = molecular target: Phosphatidylinositol 4-phosphate 3-kinase C2 domain-containing subunit beta (Homo sapiens, UniProt O00750); assay: Inhibition of human PIK3C2B using PIP2/PS as substrate by ADP-Glo assay
# [12] = molecular target: Protein kinase C gamma type (Homo sapiens) (UniProt P05129); assay: (§1) Inhibition of recombinant human N-terminal GST-tagged PKCgamma (1 to 697 residues) expressed in baculovirus infected Sf21 cells assessed as remaining activity at 1 uM using Histone H1 as substrate incubated for 30 mins in presence of [gamma-33P]ATP by filter binding method relative to control
# [13] = molecular target: Mitogen-activated protein kinase 8 (Homo sapiens) (UniProt P45983); assay: (§2) Inhibition of recombinant human His6-tagged JNK1 (1 to 384 residues) expressed in baculovirus infected Sf21 cells assessed as remaining activity at 1 uM using ATF2 as substrate incubated for 30 mins in presence of [gamma-33P]ATP by filter binding method relative to control
# Mitogen-activated protein kinase 8 (Homo sapiens), sequence (P45983 whole entry, the tested form may be a part): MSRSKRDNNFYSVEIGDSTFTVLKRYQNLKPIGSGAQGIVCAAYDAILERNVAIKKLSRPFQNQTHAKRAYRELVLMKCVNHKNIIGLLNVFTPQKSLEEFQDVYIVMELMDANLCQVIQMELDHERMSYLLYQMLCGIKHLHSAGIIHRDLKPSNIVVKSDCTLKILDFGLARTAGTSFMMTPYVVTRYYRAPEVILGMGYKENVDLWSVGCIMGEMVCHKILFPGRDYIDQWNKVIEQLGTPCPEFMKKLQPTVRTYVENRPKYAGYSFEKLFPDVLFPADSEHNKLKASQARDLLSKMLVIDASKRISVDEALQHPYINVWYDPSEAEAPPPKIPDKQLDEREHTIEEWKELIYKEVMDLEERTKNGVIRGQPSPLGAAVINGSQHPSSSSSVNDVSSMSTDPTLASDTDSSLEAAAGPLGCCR
# [14] = molecular target: Diacylglycerol kinase gamma (Homo sapiens) (UniProt P49619); assay: Inhibition of recombinant human N-terminal His6-tagged DGKgamma (1 to 752 residues) expressed in baculovirus expression system at 1 uM using diacyl-glycerol as substrate incubated for 40 mins by ADP-Glo assay
# Diacylglycerol kinase gamma (Homo sapiens), sequence (P49619 whole entry, the tested form may be a part): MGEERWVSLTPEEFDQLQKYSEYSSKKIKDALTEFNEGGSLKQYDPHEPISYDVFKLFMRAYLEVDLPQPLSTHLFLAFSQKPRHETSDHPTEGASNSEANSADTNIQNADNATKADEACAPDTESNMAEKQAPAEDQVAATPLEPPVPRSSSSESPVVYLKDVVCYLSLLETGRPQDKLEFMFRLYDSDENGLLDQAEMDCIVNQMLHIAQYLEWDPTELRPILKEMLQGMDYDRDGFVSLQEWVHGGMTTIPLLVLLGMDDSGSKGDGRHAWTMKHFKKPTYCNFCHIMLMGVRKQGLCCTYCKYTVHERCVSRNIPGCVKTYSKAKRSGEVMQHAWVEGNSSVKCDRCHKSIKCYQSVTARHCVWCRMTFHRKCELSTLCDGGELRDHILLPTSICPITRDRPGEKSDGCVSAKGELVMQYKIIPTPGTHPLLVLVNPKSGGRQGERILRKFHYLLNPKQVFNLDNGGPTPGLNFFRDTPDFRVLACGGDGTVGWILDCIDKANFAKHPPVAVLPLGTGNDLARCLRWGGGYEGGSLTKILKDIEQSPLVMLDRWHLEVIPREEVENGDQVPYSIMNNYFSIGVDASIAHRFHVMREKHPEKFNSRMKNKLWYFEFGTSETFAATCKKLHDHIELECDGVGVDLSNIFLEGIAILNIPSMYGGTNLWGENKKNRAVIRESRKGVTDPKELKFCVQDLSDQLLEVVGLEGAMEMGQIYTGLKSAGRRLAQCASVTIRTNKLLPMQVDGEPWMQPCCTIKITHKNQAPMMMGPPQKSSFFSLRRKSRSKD
# [15] = molecular target: Non-receptor tyrosine-protein kinase TYK2 (Homo sapiens) (UniProt P29597); assay: Inhibition of human TYK2 at 1 uM using poly(Ala,Glu,Lys,Tyr) as substrate in presence of 33P-ATP by ProQinase assay
# Non-receptor tyrosine-protein kinase TYK2 (Homo sapiens), sequence (P29597 whole entry): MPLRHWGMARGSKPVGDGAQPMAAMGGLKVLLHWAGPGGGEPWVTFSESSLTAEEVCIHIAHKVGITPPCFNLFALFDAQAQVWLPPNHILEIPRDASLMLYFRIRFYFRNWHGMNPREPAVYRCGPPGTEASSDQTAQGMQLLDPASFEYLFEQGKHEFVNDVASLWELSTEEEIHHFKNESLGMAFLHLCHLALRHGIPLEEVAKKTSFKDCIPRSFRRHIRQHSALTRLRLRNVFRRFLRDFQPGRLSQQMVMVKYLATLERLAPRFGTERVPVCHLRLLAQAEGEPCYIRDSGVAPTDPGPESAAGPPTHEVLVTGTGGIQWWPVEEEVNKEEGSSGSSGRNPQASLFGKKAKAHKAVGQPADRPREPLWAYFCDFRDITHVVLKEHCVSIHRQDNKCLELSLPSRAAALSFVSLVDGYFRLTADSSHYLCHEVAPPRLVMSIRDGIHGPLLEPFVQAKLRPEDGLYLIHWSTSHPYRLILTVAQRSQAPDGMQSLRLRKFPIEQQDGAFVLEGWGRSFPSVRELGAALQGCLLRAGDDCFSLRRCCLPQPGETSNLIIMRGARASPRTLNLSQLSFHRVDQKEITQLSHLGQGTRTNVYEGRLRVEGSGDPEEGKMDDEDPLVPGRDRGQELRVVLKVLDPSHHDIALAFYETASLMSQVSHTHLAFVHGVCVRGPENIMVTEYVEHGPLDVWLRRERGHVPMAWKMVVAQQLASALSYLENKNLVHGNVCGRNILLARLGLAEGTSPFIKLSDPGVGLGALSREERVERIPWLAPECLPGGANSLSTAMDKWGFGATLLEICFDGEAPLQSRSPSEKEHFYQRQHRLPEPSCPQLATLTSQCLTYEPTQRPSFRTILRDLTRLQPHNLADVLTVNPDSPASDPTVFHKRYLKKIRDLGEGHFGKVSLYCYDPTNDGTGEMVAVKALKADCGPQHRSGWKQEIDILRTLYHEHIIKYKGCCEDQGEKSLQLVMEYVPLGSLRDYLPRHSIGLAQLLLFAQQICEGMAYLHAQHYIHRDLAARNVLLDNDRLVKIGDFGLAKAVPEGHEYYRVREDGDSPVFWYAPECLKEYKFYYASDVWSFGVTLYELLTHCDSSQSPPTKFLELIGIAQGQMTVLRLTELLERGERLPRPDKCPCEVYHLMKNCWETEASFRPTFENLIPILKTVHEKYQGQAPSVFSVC
# [16] = molecular target: Fibroblast growth factor receptor 1 (Homo sapiens) (UniProt P11362); assay: Inhibition of human FGFR1 at 1 uM using polyEy as substrate in presence of 33P-ATP by ProQinase assay
# [17] = molecular target: Serine/threonine-protein kinase SIK3 (Homo sapiens) (UniProt Q9Y2K2); assay: as §1, with “GST and HA-tagged SIK3 (2” for “GST-tagged PKCgamma (1”, “1369” for “697”, “ALNRTSSDSALHRRR” for “Histone H1”
# [18] = molecular target: Ephrin type-A receptor 4 (Homo sapiens) (UniProt P54764); assay: Inhibition of human EPHA4 at 1 uM using polyEY as substrate in presence of 33P-ATP by ProQinase assay
# Ephrin type-A receptor 4 (Homo sapiens), sequence (P54764 whole entry, the tested form may be a part): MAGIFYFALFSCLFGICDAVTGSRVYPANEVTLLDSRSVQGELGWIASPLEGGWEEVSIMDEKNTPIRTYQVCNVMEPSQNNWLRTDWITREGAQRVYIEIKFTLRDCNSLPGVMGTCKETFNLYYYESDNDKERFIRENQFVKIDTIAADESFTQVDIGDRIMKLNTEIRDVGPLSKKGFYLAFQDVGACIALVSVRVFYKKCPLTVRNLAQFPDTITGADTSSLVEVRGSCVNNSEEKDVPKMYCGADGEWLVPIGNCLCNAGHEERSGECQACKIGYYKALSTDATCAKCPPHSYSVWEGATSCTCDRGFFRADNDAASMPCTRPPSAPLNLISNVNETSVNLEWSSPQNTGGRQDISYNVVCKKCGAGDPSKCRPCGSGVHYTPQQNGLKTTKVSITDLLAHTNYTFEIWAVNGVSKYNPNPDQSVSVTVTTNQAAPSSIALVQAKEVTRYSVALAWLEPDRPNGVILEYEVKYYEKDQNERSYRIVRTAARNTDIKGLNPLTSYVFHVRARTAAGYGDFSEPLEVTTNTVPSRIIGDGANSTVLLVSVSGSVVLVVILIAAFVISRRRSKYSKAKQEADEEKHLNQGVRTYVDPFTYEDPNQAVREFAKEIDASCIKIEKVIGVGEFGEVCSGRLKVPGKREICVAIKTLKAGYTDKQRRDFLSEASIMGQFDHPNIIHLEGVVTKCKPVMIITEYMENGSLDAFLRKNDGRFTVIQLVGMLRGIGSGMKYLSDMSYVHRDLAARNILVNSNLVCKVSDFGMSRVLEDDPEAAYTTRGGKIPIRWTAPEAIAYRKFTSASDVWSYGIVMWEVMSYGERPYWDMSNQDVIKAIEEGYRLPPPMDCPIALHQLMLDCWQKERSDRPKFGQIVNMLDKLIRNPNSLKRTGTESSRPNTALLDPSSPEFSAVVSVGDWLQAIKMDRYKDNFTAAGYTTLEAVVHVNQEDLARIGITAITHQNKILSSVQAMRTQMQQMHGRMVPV
# [19] = molecular target: Ephrin type-A receptor 4 (Homo sapiens) (UniProt P54764); assay: Inhibition of recombinant human N-terminal GST-tagged EPHA4 (570 to 986 residues) expressed in Escherichia coli assessed as remaining activity at 1 uM using Poly (Glu,Tyr) as substrate incubated for 30 mins in presence of [gamma-33P]ATP by filter binding method relative to control
# [20] = molecular target: MAP/microtubule affinity-regulating kinase 4 (Homo sapiens) (UniProt Q96L34); assay: as §2, with “human N-terminal” for “human”, “MARK4 (2” for “JNK1 (1”, “752” for “384”, “KKKVSRSGLYRSPSMPENLNRPR” for “ATF2”
# [21] = molecular target: cAMP-dependent protein kinase catalytic subunit alpha (Homo sapiens) (UniProt P17612); assay: Inhibition of human PKACalpha at 1 uM using bio-4xCHKT as substrate in presence of 33P-ATP by ProQinase assay
# [22] = molecular target: Serine/threonine-protein kinase PAK 2 (Homo sapiens) (UniProt Q13177); assay: Inhibition of PAK2 (unknown origin) assessed as remaining activity at 1 uM relative to control
# Serine/threonine-protein kinase PAK 2 (Homo sapiens), sequence (Q13177 whole entry): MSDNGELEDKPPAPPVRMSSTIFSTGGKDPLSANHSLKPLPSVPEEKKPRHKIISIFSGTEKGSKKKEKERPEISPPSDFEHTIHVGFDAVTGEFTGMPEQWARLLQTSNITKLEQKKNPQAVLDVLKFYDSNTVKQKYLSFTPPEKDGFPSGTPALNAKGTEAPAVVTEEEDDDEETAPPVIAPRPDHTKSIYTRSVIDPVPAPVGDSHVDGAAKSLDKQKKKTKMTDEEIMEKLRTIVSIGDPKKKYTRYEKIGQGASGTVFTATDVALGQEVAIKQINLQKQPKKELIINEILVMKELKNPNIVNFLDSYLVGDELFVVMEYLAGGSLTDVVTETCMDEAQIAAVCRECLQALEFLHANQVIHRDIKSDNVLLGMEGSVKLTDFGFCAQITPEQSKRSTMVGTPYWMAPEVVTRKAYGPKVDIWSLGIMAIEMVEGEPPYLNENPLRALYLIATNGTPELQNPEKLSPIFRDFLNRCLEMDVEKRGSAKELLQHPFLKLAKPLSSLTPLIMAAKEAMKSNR
# Summary of the method: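 Dundee panel of 140 protein kinases, tested at a single 1 μM concentration. Each assay was run in triplicate. Remaining activity is expressed relative to a control reaction without inhibitor, as mean ± S.D. Conditions for each kinase were those of the screening centre.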
# [23] = molecular target: Serine/threonine-protein kinase SIK2 (Homo sapiens) (UniProt Q9H0K1); assay: Inhibition of human SNF1LK2 at 1 uM using RBER-CHKtide as substrate in presence of 33P-ATP by ProQinase assay
# [24] = species on record: Homo sapiens; assay: Inhibition of DGK (unknown origin) at 1 uM
# [25] = molecular target: Serine/threonine-protein kinase Nek3 (Homo sapiens) (UniProt P51956); assay: Inhibition of human NEK3 at 1 uM using RBER-CHKtide as substrate in presence of 33P-ATP by ProQinase assay
# [26] = molecular target: Proto-oncogene tyrosine-protein kinase ROS (Homo sapiens) (UniProt P08922); assay: Inhibition of human ROS at 1 uM using poly(Ala,Glu,Lys,Tyr) as substrate in presence of 33P-ATP by ProQinase assay
# [27] = molecular target: Mitogen-activated protein kinase 7 (Homo sapiens) (UniProt Q13164); assay: Inhibition of recombinant human N-terminal His6-tagged ERK5 (1 to 816 residues) expressed in baculovirus infected Sf21 cells assessed as remaining activity at 1 uM using MBP as substrate incubated for 30 mins in presence of [gamma-33P]ATP by filter binding method relative to control
smiles,measurement,setting,value
CC(C)(O)CNc1ncc(-c2ccnc(Nc3ccnc(Cl)c3)n2)c(CC2CC2)n1,inhibition,[1],inactive
same,inhibition,[2],inactive
same,inhibition,[3],inactive
same,inhibition,[4],inactive
same,inhibition,[5],inactive
same,inhibition,[6],inactive
same,inhibition,[7],inactive
same,inhibition,[8],inactive
same,inhibition,[9],inactive
same,inhibition,[10],inactive
same,IC50,[11],> 10 µM
same,Activity,[12],111%
same,Activity,[13],112%
same,inhibition,[14],inactive
same,inhibition,[15],inactive
same,inhibition,[16],inactive
same,Activity,[17],112%
same,inhibition,[18],inactive
same,Activity,[19],93%
same,Activity,[20],115%
same,inhibition,[21],inactive
same,Activity,[22],111%
same,inhibition,[23],inactive
same,inhibition,[24],inactive
same,inhibition,[25],inactive
same,inhibition,[26],inactive
same,Activity,[27],104%
